Source: PubChem BioAssay (several laboratories)
PPC-1+TRAIL kill: PPC-1 cancer cell killing with TRAIL present; PPC-1 cells + TRAIL, ATPLite viability luminescence; cell killing (% activity), % at 4 µM or 5 µM; 220,000 tested, 0.41% active;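 active = cell killing above 50% in the first pass at 4 µM, then a duplicate retest at 5 µM averaging 50% or more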
TRAIL sens C8: caspase-8 TRAIL sensitization | NB7+C8 cells + TRAIL, ATPlite viability luminescence | 360,000 tested, 1% active | AID 624354 | inhibition (viability loss, TRAIL sensitization), % at 10 µM;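 active = compounds causing at least 50% loss of cell viability in the single-dose screen, relative to plate controls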
Wee1 degr inh: human Wee1 degradation inhibition, primary screen. P30291. HeLa Luc-Wee1K328M stability, luciferase luminescence; 100% = proteasome inhibitor MG132 effect. reporter increase, % at 5 µM. 220,000 tested, 1.2% active. AID 1321;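 active = activation above the mean of all tested compounds plus 3 SD, set per screening run, cut at about 8.8% in these data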;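 note: cells exposed to compound for 20 h before luminescence read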
PKD1 inh: blocks activity of human protein kinase D1; PKD1 kinase fluorescence polarization assay; inhibition, % (concentration not given with the values); 200,000 tested, 0.056% active; AID 797; in the data active = inhibition above about 50%
Target sequence (Q15139 whole entry, looked up): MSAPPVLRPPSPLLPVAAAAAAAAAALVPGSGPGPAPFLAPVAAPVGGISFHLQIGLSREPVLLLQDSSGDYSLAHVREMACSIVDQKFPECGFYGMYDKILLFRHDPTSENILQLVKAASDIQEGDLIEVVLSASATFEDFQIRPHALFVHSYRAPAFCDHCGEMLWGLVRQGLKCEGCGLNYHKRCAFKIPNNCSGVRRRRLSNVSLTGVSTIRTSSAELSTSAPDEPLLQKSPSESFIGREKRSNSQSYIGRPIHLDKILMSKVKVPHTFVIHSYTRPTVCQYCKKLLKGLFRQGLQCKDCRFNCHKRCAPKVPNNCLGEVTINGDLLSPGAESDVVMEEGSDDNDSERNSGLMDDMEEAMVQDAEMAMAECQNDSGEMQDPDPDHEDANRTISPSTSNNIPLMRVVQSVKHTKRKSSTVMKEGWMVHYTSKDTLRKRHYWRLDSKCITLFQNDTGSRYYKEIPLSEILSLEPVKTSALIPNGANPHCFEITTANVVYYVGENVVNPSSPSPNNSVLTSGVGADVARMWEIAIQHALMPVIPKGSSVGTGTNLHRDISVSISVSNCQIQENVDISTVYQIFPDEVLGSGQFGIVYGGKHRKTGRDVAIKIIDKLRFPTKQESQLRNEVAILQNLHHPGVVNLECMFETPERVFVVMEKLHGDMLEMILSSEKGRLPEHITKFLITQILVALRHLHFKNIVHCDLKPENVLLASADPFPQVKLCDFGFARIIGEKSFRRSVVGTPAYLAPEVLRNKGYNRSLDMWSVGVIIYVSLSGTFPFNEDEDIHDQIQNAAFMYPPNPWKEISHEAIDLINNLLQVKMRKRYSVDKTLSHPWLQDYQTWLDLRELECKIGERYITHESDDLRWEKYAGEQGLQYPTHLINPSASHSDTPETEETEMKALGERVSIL
FLuc inhib CS: counter-screen for luciferase assay inhibitors: firefly luciferase inhibition. P08659. ATPLite firefly luciferase biochemical luminescence, 10 min. inhibition, % at 10 µM. 200,000 tested, 1.5% active;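 active = inhibition above about 50% when tested at 10 µM, limit read from the data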
FLuc stim CS: affects firefly luciferase, flagging false hits in luciferase stimulation screens. P08659. ATPlite luciferase biochemical, luminescence, 10 min; 0 = ATP-free wells, 1 = DMSO control. activation factor at 10 µM. 200,000 tested, under 10 active;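 active = luciferase activation factor, scaled between plate controls, of at least 2 with compound at 10 µM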
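Material: luciferase plus luciferin reagent, cell-free. Medium: PBS buffer for ATP. Also added: ATP substrate, dispensed from a 10.24 µM working solution in PBS. Doses: test compounds dosed from 2 mM stocks in 100% DMSO. Incubation: 10 min post-reagent at room temperature. Technique: light output (luminescence). Read-out basis: luminescence gain marking luciferase activators.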
PPC-1 tox: kills PPC-1 cells. shares compounds with PPC-1+TRAIL kill. 1,200 tested, 50% active. PPC-1 viability, ATPlite luminescence, overnight. cytotoxicity, % at 5 µM;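 active = reconfirmed compounds whose average cytotoxicity reaches 50% or more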
Large screens that a line does not name were inactive (follow-up assays come after a bar, where shown). Rows were chosen to be rich in hits. Some 2.2% of all compounds tested hit in one or more screens of this group.

CN1CCN(CCCCOc2ccc(Br)cc2)CC1	none (no result: PPC-1+TRAIL kill, Wee1 degr inh, PKD1 inh, FLuc inhib CS, FLuc stim CS)
COc1ccc(C(=O)/C=C/Nc2cccc(O)c2)cc1	PPC-1+TRAIL kill 82, TRAIL sens C8 62, FLuc inhib CS 95 | PPC-1 tox 83
O=C1C(Nc2ccc(O)cc2)=C/C(=N/S(=O)(=O)c2cccs2)c2ccccc21	PPC-1+TRAIL kill 73, TRAIL sens C8 96 | PPC-1 tox 74
Clc1ccc(OCc2nnc3n2CCCCC3)c(Cl)c1	none (no result: PKD1 inh, FLuc inhib CS, FLuc stim CS)
Cc1cccc(C)c1NC(=O)CSc1nnc(C)n1CC1CCCO1 (stereo not given)	none (no result: PPC-1+TRAIL kill)
Cc1ccc(-c2cc(C(=O)N3CCN(c4ccc(F)cc4)CC3)c3ccccc3n2)o1	none | PPC-1 tox inactive
CCc1ccc(-c2cc(N)n(-c3ccccc3)n2)cc1	FLuc inhib CS 82 | PPC-1 tox inactive
COc1ccc(-c2cc(C(F)(F)F)nc(S(=O)(=O)CCCC(=O)Nc3cccnc3Cl)n2)cc1OC	none
CCCn1c(NC(=O)C2CCN(S(=O)(=O)c3cccs3)CC2)nc2ccccc21	none | PPC-1 tox inactive
CCN(CC)c1ccc(NC(=S)Nc2ccc(F)cc2)cc1	none | PPC-1 tox inactive
Cc1ccc(-c2cc3nc(C)cc(NCc4ccco4)n3n2)cc1	TRAIL sens C8 63, FLuc inhib CS 68 | PPC-1 tox inactive
NC(=O)CSc1nnc(-c2ccncc2)n1CCc1ccccc1	none
CCc1ccc(C(=O)O)cc1	none (no result: PKD1 inh, FLuc inhib CS, FLuc stim CS)
COCCN(C(=O)c1cc(OC)c(OC)c(OC)c1)c1c(N)n(Cc2ccccc2)c(=O)[nH]c1=O	none | PPC-1 tox inactive
CCc1nnc(SCC(=O)N2CCCC(N3CCN(c4ccccc4C)CC3)C2)o1 (stereo not given)	none (no result: PPC-1+TRAIL kill, Wee1 degr inh, PKD1 inh, FLuc inhib CS, FLuc stim CS)
O=C1C(Cl)=C(Nc2ccc(O)cc2)C(=O)c2ccccc21	TRAIL sens C8 89 (no result: PKD1 inh, FLuc inhib CS, FLuc stim CS) | PPC-1 tox inactive
Oc1ccc(NC(=S)Nc2ccc(F)cc2)cc1	none (no result: PPC-1+TRAIL kill, Wee1 degr inh, PKD1 inh, FLuc inhib CS, FLuc stim CS)
CN(C(=O)CCn1c(=S)oc2ccccc21)c1ccc(F)cc1	none
Cc1cc(N2CCN(C)CC2)nc2ccc(NC(=S)N3CCN(c4cccc(Cl)c4)CC3)cc12	none
O=C(Nc1nc2ccccc2[nH]1)c1ccc(Br)o1	FLuc inhib CS 73 | PPC-1 tox inactive
c1c2c(cc3sc(N4CCOCC4)nc13)OCCO2	PPC-1+TRAIL kill 63, TRAIL sens C8 78, FLuc inhib CS 84 | PPC-1 tox 60
CCn1c(Cl)c(C=O)s/c1=N\S(=O)(=O)c1ccccc1	none (no result: PKD1 inh, FLuc inhib CS, FLuc stim CS) | PPC-1 tox inactive
CCCCN1C(=O)C(NC(C)=O)c2cc(Br)ccc21 (stereo not given)	none | PPC-1 tox inactive
O=C(Oc1c(CN2CCOCC2)cc(Cl)c2cccnc12)c1ccccc1	none (no result: PPC-1+TRAIL kill)
Cc1ccc(S(=O)(=O)N2CCN(C(=O)COC(=O)COc3ccccc3)CC2)cc1	none
CC(C)CC(=O)Nc1nnc(SCC(=O)NCc2ccc3c(c2)OCO3)s1	none
O=C(Nc1ccc(NC(=O)c2ccco2)cc1)c1ccc2c(c1)OCCO2	none
COc1cccc(C(=O)N2CCN(Cc3ccccn3)CC2)c1	none (no result: PPC-1+TRAIL kill, Wee1 degr inh, PKD1 inh, FLuc inhib CS, FLuc stim CS)
COc1ccc(-n2c(SCC(=O)N3CCCCC3)nnc2-c2cccnc2)cc1	none | PPC-1 tox inactive
COc1ccc(-c2nc(Cn3c(SCc4ccc(C)cc4)nc4ccncc43)c(C)o2)cc1OC	none | PPC-1 tox inactive
Cc1ccsc1/C=N/NC(=O)c1ccc2c(c1)OCCO2	PPC-1+TRAIL kill 54.1, TRAIL sens C8 75.6 (no result: PKD1 inh, FLuc inhib CS, FLuc stim CS) | PPC-1 tox 62.8
COCc1cc(C)nc(SCc2nc3ccccc3c(=O)[nH]2)c1C#N	none
COc1cc(N)ccc1NC(=O)c1cccs1	none | PPC-1 tox inactive
Cc1ccc2nc(-c3cccc(N)c3)oc2c1	PPC-1+TRAIL kill 76, TRAIL sens C8 74, FLuc inhib CS 93 | PPC-1 tox 75
Cc1ccc(NC(=O)N2CCc3ccccc3C2)cc1	none
COc1cccc(N/C=C/C(=O)c2ccc(Br)cc2)c1	none (no result: PPC-1+TRAIL kill, FLuc inhib CS, FLuc stim CS)
C/C(=N\N1C(=O)c2ccccc2NC1c1ccccc1)c1ccccc1O (stereo not given)	TRAIL sens C8 70 | PPC-1 tox inactive
COc1ccc2cc(-c3cc(C(=O)O)c4ccccc4n3)ccc2c1	PPC-1+TRAIL kill 96, TRAIL sens C8 95, FLuc inhib CS 98 | PPC-1 tox 96
O=C(CSc1ccc(Cl)cc1)N1CCOCC1	none | PPC-1 tox inactive
CCCCN(C(=O)CSCC(=O)Nc1ccc(C)cc1)c1c(N)n(Cc2ccccc2)c(=O)[nH]c1=O	none (no result: PPC-1+TRAIL kill, Wee1 degr inh, PKD1 inh, FLuc inhib CS, FLuc stim CS)
Cc1ccc(C)c(NC(=O)CN(C)C(=O)CN2C(=O)C3CCCCC3C2=O)c1 (stereo not given)	none (no result: PPC-1+TRAIL kill, Wee1 degr inh, PKD1 inh, FLuc inhib CS, FLuc stim CS)
O=C(Nc1ccc2c(c1)OCCO2)c1ccc2nccnc2c1	TRAIL sens C8 68, FLuc inhib CS 80 | PPC-1 tox inactive
N#Cc1nc(-c2ccco2)oc1N1CCC(C(N)=O)CC1	none | PPC-1 tox inactive
Cc1ccc(-c2nc3ccccc3[nH]2)cn1	none (no result: PPC-1+TRAIL kill, Wee1 degr inh, PKD1 inh, FLuc inhib CS, FLuc stim CS)
Cc1ccc(NC(=O)N2CCc3ccccc32)cc1	PPC-1+TRAIL kill 67, TRAIL sens C8 63, FLuc inhib CS 90 | PPC-1 tox 65
COC(=O)c1ccc2nc(-c3ccc4c(c3)OCO4)cn2c1	PPC-1+TRAIL kill 62.5, TRAIL sens C8 70.4, FLuc inhib CS 85.3 | PPC-1 tox 63.1
Cc1ccc(C(=O)Nc2cc3ccccc3oc2=O)cc1	PPC-1+TRAIL kill 72, TRAIL sens C8 82, FLuc inhib CS 87 | PPC-1 tox 72
O=C(COc1ccccc1Cl)OCC(=O)N1CCN(S(=O)(=O)c2ccccc2)CC1	none | PPC-1 tox inactive
